Screening data: PubChem, Sanford-Burnham Center for Chemical Genomics
Not all results are given here.
Apaf1 activ: activators of human Apaf-1 apoptosome; O14727; Apaf-1 apoptosome caspase-3 activation, DEVD-Rh110 fluorescence; active compounds read low; activity change, negative = activation, % at 20 µM; actives 0.31% (n = 330,000); AID 489031;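 active = activity change at or below -40% at 20 µM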
Target sequence (O14727 whole entry, looked up): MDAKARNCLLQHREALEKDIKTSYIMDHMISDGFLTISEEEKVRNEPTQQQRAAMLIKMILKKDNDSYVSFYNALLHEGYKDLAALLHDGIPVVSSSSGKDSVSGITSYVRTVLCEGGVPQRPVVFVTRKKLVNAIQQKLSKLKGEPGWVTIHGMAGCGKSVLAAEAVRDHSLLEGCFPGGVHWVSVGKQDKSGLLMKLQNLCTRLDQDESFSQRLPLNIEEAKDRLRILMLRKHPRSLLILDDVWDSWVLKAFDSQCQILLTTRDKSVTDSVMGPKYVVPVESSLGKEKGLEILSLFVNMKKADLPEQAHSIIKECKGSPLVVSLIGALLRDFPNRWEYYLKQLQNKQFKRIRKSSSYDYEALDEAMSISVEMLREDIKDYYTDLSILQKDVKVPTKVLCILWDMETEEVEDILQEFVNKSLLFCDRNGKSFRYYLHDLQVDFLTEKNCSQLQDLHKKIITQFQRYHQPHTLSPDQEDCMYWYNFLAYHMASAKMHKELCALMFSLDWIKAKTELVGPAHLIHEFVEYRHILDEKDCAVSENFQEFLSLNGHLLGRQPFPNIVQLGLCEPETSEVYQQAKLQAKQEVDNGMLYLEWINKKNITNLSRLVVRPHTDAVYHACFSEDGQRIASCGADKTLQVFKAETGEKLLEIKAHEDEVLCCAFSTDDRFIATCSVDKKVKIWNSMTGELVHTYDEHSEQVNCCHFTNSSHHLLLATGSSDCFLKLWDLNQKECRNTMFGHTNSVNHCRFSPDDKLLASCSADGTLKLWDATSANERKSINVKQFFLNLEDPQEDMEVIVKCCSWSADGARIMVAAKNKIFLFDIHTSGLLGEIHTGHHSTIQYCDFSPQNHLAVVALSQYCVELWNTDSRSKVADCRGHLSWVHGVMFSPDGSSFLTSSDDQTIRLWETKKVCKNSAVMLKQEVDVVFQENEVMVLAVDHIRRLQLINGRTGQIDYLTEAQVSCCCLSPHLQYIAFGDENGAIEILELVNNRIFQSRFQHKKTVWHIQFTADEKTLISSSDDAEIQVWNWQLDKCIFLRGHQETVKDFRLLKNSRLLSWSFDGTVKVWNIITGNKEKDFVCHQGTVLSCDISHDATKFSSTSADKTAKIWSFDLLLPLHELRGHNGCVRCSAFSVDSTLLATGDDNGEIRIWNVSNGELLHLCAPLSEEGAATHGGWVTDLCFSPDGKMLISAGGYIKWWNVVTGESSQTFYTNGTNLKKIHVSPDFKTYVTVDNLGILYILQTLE
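Material: biochemical Apaf-1 apoptosome reconstitution; Medium: 20 mM HEPES buffer, pH 7.5, containing CHAPS and BSA; Reagent: dATP, cytochrome c, and (Z-DEVD)2-Rh110 caspase-3 substrate; Times: 30 min preincubation, 50 min reaction, room temperature; Signal: Rh110 fluorescence, excitation 480 nm, emission 540 nm; Measure: Caspase-3 activity via Apaf-1.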
Rh110 interf act: counter-screen for Apaf-1 activators: fluorescence interference; shares compounds with Apaf1 activ; 980 tested, under 10 active; Rh110 fluorescence interference, quenched caspase reaction, Ex480/Em540; AID 504616; fluorescence interference (activity change), % at 20 µM, hits read low;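 active = mean activity change at or below -40% when tested at 20 µM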
Apaf-1 act conf2: confirmation of human Apaf-1 activators; shares compounds with Apaf1 activ; reconstituted apoptosome caspase-3 activity, DEVD-Rh110 fluorescence; active compounds read low; activity change, negative = activation, % at 20 µM; actives 5% (n = 980);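 active = mean activity change at or below -40%, meaning activation of 40% or more, at 20 µM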
Each line names hits and unclear results; the compound was inactive in the other large screens (follow-up assays come after a bar, where shown).

CC(=O)CCc1ccc(OCC(O)CNC2CCCc3ccccc32)cc1 (stereo not drawn)	none
O=C1CCN2C=Nc3cccc4ccc1c2c34	none
CCOC(=O)c1c2c(n(C)c1C)C(=O)C(=O)c1ccc(Br)cc1-2	none
Cc1[nH]c2ccc(CNS(=O)(=O)c3ccc(S(=O)(=O)N4CCOCC4)cc3)cc2c1C	Apaf1 activ -48 | Rh110 interf act inactive | Apaf-1 act conf2 inactive
CCCCCCCCCCCCOC(=O)C[N+](C)(C)C	none
CCCn1nnc(NC(=O)c2ccc(-c3cccc(Cl)c3)o2)n1	Apaf1 activ -44 | Rh110 interf act inactive | Apaf-1 act conf2 inactive
COC(=O)C1(C)CCc2cc(OC)ccc2C1=O (stereo not drawn)	Apaf1 activ -81 | Rh110 interf act inactive | Apaf-1 act conf2 inactive
O=C(c1ccccc1)C(O)c1ccccc1 (stereo not drawn)	Apaf1 activ -41 | Rh110 interf act inactive | Apaf-1 act conf2 inactive
O=C(NCC(c1ccco1)N1CCCC1)c1cccc(S(=O)(=O)Nc2ccc(Br)cc2)c1 (stereo not drawn)	none
COC(=O)C1=C(C)N(Cc2ccccc2)C(=NCc2ccccc2)N[C@H]1c1cccc(F)c1	none
COc1ccc(CCNC(=O)CSc2nnc(C(C)N(C)C)n2Cc2ccccc2)cc1OC (stereo not drawn)	Apaf1 activ -60 | Rh110 interf act inactive | Apaf-1 act conf2 inactive
O=C1c2ccccc2N[C@@H]2C=CC[C@@H]2N1O	Apaf1 activ -56 | Rh110 interf act inactive | Apaf-1 act conf2 inactive
COc1ccc(C(=O)C(Sc2nnc(C)c(=O)[nH]2)c2ccc(OC)cc2)cc1 (stereo not drawn)	Apaf1 activ -114 | Rh110 interf act inactive | Apaf-1 act conf2 inactive
O=C(NCc1ccc2c(c1)OCO2)c1ccc2snnc2c1	Apaf1 activ -181 | Rh110 interf act inactive | Apaf-1 act conf2 inactive
COc1ccc(C2C(C#N)=C(N)Oc3n[nH]c(-c4ccccn4)c32)c(OC)c1OC (stereo not drawn)	Apaf1 activ -508 | Rh110 interf act inactive | Apaf-1 act conf2 inactive
COc1ccc(C(=O)Nc2nc3c(s2)Cc2cc(OC)ccc2-3)cc1	none
O=C(CO/N=C/c1ccc(OC(F)F)cc1)NC1CCCC1	Apaf1 activ -453 | Rh110 interf act inactive | Apaf-1 act conf2 inactive
Cc1ccc(/C=C2\SC(=S)N(CCC(=O)NNC(=O)c3ccc(O)cc3)C2=O)cc1	Apaf1 activ -63 | Rh110 interf act inactive | Apaf-1 act conf2 inactive
COc1ccc(-c2nc(C(=O)NCC3CCCO3)cc3c2[nH]c2ccccc23)cc1 (stereo not drawn)	Apaf1 activ -224 | Rh110 interf act inactive | Apaf-1 act conf2 inactive
CCOC(=O)CSc1nc2cc(C(=O)NCc3ccco3)ccc2c(=O)n1-c1ccc(F)cc1	Apaf1 activ -105 | Rh110 interf act inactive | Apaf-1 act conf2 inactive
COc1ccc(C2CC(=O)c3cnc(NC(=O)c4ccco4)nc3C2)cc1 (stereo not drawn)	Apaf1 activ -139 | Rh110 interf act inactive | Apaf-1 act conf2 inactive
O=C(N/N=C1\C/C(=N\NC(=O)c2ccncc2)c2ccccc21)c1ccncc1	none
CCOC(=O)c1[nH]c2ccc(OC)cc2c1NC(=O)c1nonc1C	Apaf1 activ -144 | Rh110 interf act inactive | Apaf-1 act conf2 inactive
O=C(Nc1ccc2nc(-c3ccco3)c(-c3ccco3)nc2c1)N1CCCCCC1	none
COc1ccc(NC(=O)[C@@H]2[C@@H]3C(=O)N(C4CCCCC4)C(=O)[C@@H]3C3c4ccccc4C=CN32)cc1 (stereo partly drawn)	none
OCCN1CCN(CC/C=C2/c3ccccc3Sc3ccc(C(F)(F)F)cc32)CC1	none
O=C1NC2=C(CCc3ccccc32)C(c2ccccc2)N1 (stereo not drawn)	none
C[N+]1(C)CCC(=C2c3ccccc3CC(=O)c3sccc32)CC1	none
N#CC(c1nc2ccccc2nc1N1CCCC1)S(=O)(=O)c1ccccc1 (stereo not drawn)	none
CC1CCCN(C2=C(NS(=O)(=O)c3ccc(Br)cc3)C(=O)c3ccccc3C2=O)C1 (stereo not drawn)	none
CCc1ccc2nc(NC(=O)CSCc3c(C)noc3C)sc2c1	none
CN(C)CCCN(C(=O)c1ccc(S(=O)(=O)N2CCCCC2)cc1)c1nc2cc3c(cc2s1)OCO3	none
C#CCOCCOCCOCCNc1nc(N2CCN(C(=O)CCCCCCCCCCNC(=O)[C@H](CCCCN)n3cc(C)nn3)CC2)nc(N2CCN(C(=O)CCCCCCCCCCNC(=O)[C@@H]([C@H](C)CC)n3cc(CCCCCN)nn3)CC2)n1	none
CC(OC(=O)c1nn(C)c(=O)c2ccccc12)C(=O)NC1CCCCC1C (stereo not drawn)	Apaf1 activ -50 | Rh110 interf act inactive | Apaf-1 act conf2 inactive
COCCCNC(=O)c1c(N)n(-c2ccccc2)c2nc3ccccc3nc12	none
COc1ccc(C(CNC(=O)c2cccn2C)N2CCOCC2)cc1 (stereo not drawn)	none
Nc1ccc(N)c(C(=O)O)c1	none
C#CCOCCOCCOCCNc1nc(N2CCOCC2)nc(N2CCN(C(=O)[C@H](CCCCN)n3cc(CN)nn3)CC2)n1	none
O=C1NCN(c2ccccc2)C12CCN(CCCC(c1ccc(F)cc1)c1ccc(F)cc1)CC2	none
Oc1ccc(Br)cc1CNc1cccc2cccnc12	none
CCOC(=O)c1[nH]c(=O)c2ccccc2c1O	none
CN[C@H]1CC[C@@H](c2ccc(Cl)c(Cl)c2)c2ccccc21	none
COC(=O)CCC(=O)OC1(C)C(=O)C=C2C=C(C3CC3)N(CCCOC(C)C)C=C2C1=O (stereo not drawn)	none
CCN1/C(=C/C=C/c2oc3ccc4ccccc4c3[n+]2CC)Oc2ccc3ccccc3c21	none
O=C(Cn1cc(S(=O)(=O)Cc2ccccc2)c2ccccc21)N1CCOCC1	Apaf1 activ -233 | Rh110 interf act inactive | Apaf-1 act conf2 inactive
CNC[C@@H]1Oc2ccc(NS(=O)(=O)c3ccc(Cl)cc3)cc2C(=O)N([C@H](C)CO)C[C@@H]1C	none
CC(=O)Nc1ccc(S(=O)(=O)/N=C2\C(=O)c3ccccc3C([O-])=C2n2cc[n+](-c3ccccn3)c2)cc1	none
CN(C)S(=O)(=O)c1ccc(NC(=O)CN2CCCC2c2ccc3c(c2)OCCCO3)cc1 (stereo not drawn)	none
Cc1cc(C)cc(OCC(=O)Nc2ccc(N3CCCC3)cc2)c1	none
Cc1ccc(C=Nc2ccc(N(C)C)cc2)o1	none
COc1cccc(-c2[nH]nc3c2C(c2ccsc2)C(C#N)=C(N)O3)c1 (stereo not drawn)	none
N[C@@H](Cc1cc(I)c(Oc2ccc(O)c(I)c2)c(I)c1)C(=O)O	none
N/C(=N\OC(=O)c1ccc(Cl)cc1Cl)c1cccnc1	none
CC1=NN(c2ccccc2)C(=O)/C1=C\N(O)c1ccccc1	none
CC(/C=C/c1ccc2c(c1)OCO2)=N/NC(=O)c1ccncc1	Apaf1 activ -42 | Rh110 interf act inactive | Apaf-1 act conf2 inactive
CCCCCc1cc(=O)oc2c(C(CCN3CCCC3)c3ccc(N(C)C)cc3)c(OC)cc(OC)c12 (stereo not drawn)	none
